Data: ChEMBL document CHEMBL1152922, “7-O-methylkaempferol and -quercetin glycosides from the whole plant of Nervilia fordii” (J Nat Prod, 2009)
The source made the active and inactive calls. No cut-off for these calls is given here.

Experiments:
Human alphaherpesvirus 1 [1] = assay: Antiviral activity against HSV1 infected in african green monkey Vero cells assessed as inhibition of virus-induced cytopathic effect after 3 days; conditions: Human alphaherpesvirus 1, Vero, 72 h
[2] = Cytotoxicity against african green monkey Vero cells after 3 days by MTT assay; type: cell-based; conditions: chlorocebus sabaeus, read-out: MNCC
Human alphaherpesvirus 1 [3] = assay: Antiviral activity against HSV1 infected in african green monkey Vero cells assessed as total inhibitory concentration after 3 days by plaque reduction assay; type: functional
Outline: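 Vero cells seeded in 24-well plates and grown 24 h, then infected with 30 PFU HSV-1 in the presence of a range of sample concentrations. Samples were diluted in DMEM with 2% FBS at pH 7.2, and medium alone served as control. Wells were overlaid with 1% methylcellulose medium and incubated 3 days, then formalin-fixed and crystal violet-stained. Plaques were counted, and the 100%-inhibitory concentration was read from plots.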

IC50 (Human alphaherpesvirus 1 [1]) [µM]	Compound	MNTC at 72 h [2] [µM]	Activity (Human alphaherpesvirus 1 [3])
4.3	Nc1nc2c(ncn2COCCO)c(=O)[nH]1 [ACYCLOVIR]	1110	
	O=c1cc(-c2ccc(O)cc2)oc2c([C@@H]3O[C@H](CO)[C@@H](O)[C@H](O)[C@H]3O)c(O)c([C@@H]3O[C@H](CO)[C@@H](O)[C@H](O)[C@H]3O)c(O)c12	170	inactive
	COc1cc(O)c2c(=O)c(O)c(-c3ccc(O)c(O)c3)oc2c1 [RHAMNETIN]	80	inactive
	COc1cc(O)c2c(=O)c(O)c(-c3ccc(O)cc3)oc2c1 [RHAMNOCITRIN]	80	inactive
	COc1cc(O)c2c(=O)c(O[C@@H]3O[C@H](CO)[C@@H](O[C@@H]4O[C@H](CO)[C@@H](O)[C@H](O)[C@H]4O)[C@H](O)[C@H]3O)c(-c3ccc(O)cc3)oc2c1 [NERVILIFORDIN B]	160	inactive
	COc1cc(O)c2c(=O)c(O)c(-c3ccc(O)c(OC)c3)oc2c1 [RHAMNAZIN]	40	inactive
	O=c1ccc2cc(O)c(O)cc2o1 [ESCULETIN]	140	0.14 mM
	COc1cc(O)c2c(=O)c(O[C@@H]3O[C@H](CO)[C@@H](O[C@@H]4OC[C@@H](O)[C@H](O)[C@H]4O)[C@H](O)[C@H]3O)c(-c3ccc(O)cc3)oc2c1 [NERVILIFORDIN A]	170	inactive
	COc1cc(O)c2c(=O)c(O[C@@H]3O[C@H](CO)[C@@H](O)[C@H](O)[C@H]3O)c(-c3ccc(O)c(OC)c3)oc2c1	200	inactive
	COc1cc(O)c2c(=O)c(O[C@@H]3O[C@H](CO)[C@@H](O)[C@H](O)[C@H]3O)c(-c3ccc(O[C@@H]4O[C@H](CO)[C@@H](O)[C@H](O)[C@H]4O)cc3)oc2c1 [COMPLANATUSIDE]	320	inactive
	COc1cc(O)c2c(=O)c(O[C@@H]3O[C@H](CO)[C@@H](O[C@@H]4O[C@H](CO)[C@@H](O)[C@H](O)[C@H]4O)[C@H](O)[C@H]3O)c(-c3ccc(O)c(O)c3)oc2c1 [NERVILIFORDIN C]	160	inactive
